Source: ChEMBL document CHEMBL1137720, “New acyclic nucleosides analogues as potential analgesic, anti-inflammatory, anti-oxidant and anti-microbial derived from pyrimido[4,5-b]quinolines” (2009)

Columns and labels:
[1] = system: Nucleic Acid; assay: Inhibition of bleomycin-induced DNA damage assessed as absorbance at 532 nm after 1 hr at 37 degC; format: nucleic-acid assay
Outline: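 The 0.5 mL reaction contained calf thymus DNA (0.5 mg/mL), bleomycin sulfate (0.05 mg/mL), MgCl2 (5 mM), FeCl3 (50 µM) and compound at varying concentrations. After 1 h at 37 °C, the reaction was stopped with EDTA. TBA (1%) and HCl (25%) were added, followed by 10 min at 80 °C. After centrifugation, DNA damage was read as A532.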

[2] = system: Escherichia coli; assay: Antibacterial activity against Escherichia coli ATCC 23566 at 100 ug/disk after 24 to 48 hrs by agar disk diffusion method; format: functional; conditions: read-out: DIZ
Outline: (§1)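 Agar disc diffusion used sterile 5 mm filter-paper discs loaded with 100 µg per disc, with DMSO as solvent. Plates were incubated 24–28 h at 37 °C and inhibition zone diameters measured: 6–10 mm slight, 11–15 mm moderate, >15 mm high. For MIC, discs carried varying amounts, and MIC was the lowest amount giving no visible growth.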

[3] = Antioxidant activity in Sprague-Dawley rat erythrocytes assessed as ABTS-induced hemolysis after 1 hr; format: functional, Erythrocyte; design: concentration or dose not given beside the values
[4] = system: Rattus norvegicus; assay: Antiinflammatory activity in Sprague-Dawley rat assessed as inhibition of carrageenan-induced paw edema after 1 hr; format: functional
Outline: (§2)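 Adult female Sprague-Dawley rats, 150–180 g, were used (n = 6 per group). Paw volume increase after carrageenan was read at 1, 2, 3 and 4 h. % edema inhibition was calculated against untreated controls. The reference drug was given orally at 10 mg/kg as an aqueous suspension.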

[5] = system: Candida albicans; assay: Antimicrobial activity against Candida albicans ATCC 14053 at 100 ug/disk after 5 days by agar disk diffusion method; format: functional; conditions: ATCC 14053, 120 h, read-out: DIZ
[6] = species on record: Mus musculus; assay: Analgesic activity in Swiss mouse assessed as reaction time after 60 mins by hot plate test; format: functional
Outline: (§3)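 Swiss mice of both sexes, 25–30 g, were housed at 22 ± 1 °C on a 12 h light/dark cycle with free access to diet and water. Hot-plate testing followed Turner's method.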

[7] = Antioxidant activity assessed as inhibition of ABTS-oxidation in 0.1 M phosphate buffer at pH 7; format: functional
Outline: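 ABTS (60 µM, 2 mL) was mixed with MnO2 (25 mg/mL) in 0.1 M phosphate buffer pH 7, then shaken, centrifuged and filtered. Radical solution A734 was set to about 0.5. MeOH/buffer served as negative control.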

[8] = system: Aspergillus fumigatus; assay: Antimicrobial activity against Aspergillus fumigatus ATCC 96918 at 100 ug/disk after 5 days by agar disk diffusion method; format: functional; conditions: ATCC 96918, 120 h, read-out: DIZ
[9] = system: Rattus norvegicus; assay: Antiinflammatory activity in Sprague-Dawley rat assessed as inhibition of carrageenan-induced paw edema after 3 hrs; format: functional; outline: as §2
[10] = species on record: Mus musculus; assay: Analgesic activity in Swiss mouse assessed as reaction time after 30 mins by hot plate test; format: functional; outline: as §3
[11] = system: Staphylococcus aureus; assay: Antibacterial activity against Staphylococcus aureus ATCC 25923 at 100 ug/disk after 24 to 48 hrs by agar disk diffusion method; format: functional; conditions: read-out: DIZ; outline: as §1
[12] = system: Rattus norvegicus; assay: Antiinflammatory activity in Sprague-Dawley rat assessed as inhibition of carrageenan-induced paw edema after 2 hrs; format: functional; outline: as §2
[13] = species on record: Mus musculus; assay: Analgesic activity in Swiss mouse assessed as reaction time after 90 mins by hot plate test; format: functional; outline: as §3
[14] = system: Pseudomonas aeruginosa; assay: Antibacterial activity against Pseudomonas aeruginosa ATCC 10145 at 100 ug/disk after 24 to 48 hrs by agar disk diffusion method; format: functional; conditions: read-out: DIZ; outline: as §1
[15] = system: Rattus norvegicus; assay: Antiinflammatory activity in Sprague-Dawley rat assessed as inhibition of carrageenan-induced paw edema after 4 hrs; format: functional; outline: as §2

Row | Compound | deltaA [1] | zone of inhibition at 100 µg/disc [2] [mm] | Activity [3] [%] | inhibition (INH) [4] [%] | zone of inhibition at 100 µg/disc [5] [mm] | Activity [6] [s] | inhibition [7] [%] | zone of inhibition at 100 µg/disc [8] [mm] | inhibition (INH) [9] [%] | Activity [10] [s] | zone of inhibition at 100 µg/disc [11] [mm] | inhibition (INH) [12] [%] | Activity [13] [s] | zone of inhibition at 100 µg/disc [14] [mm] | inhibition (INH) [15] [%]
1 | O=c1c2c(-c3ccc(Cl)cc3)c3c(nc2nc2[nH]nc([C@H](O)[C@@H](O)[C@@H](O)[C@H](O)CO)n12)/C(=C/c1ccc(Cl)cc1)CCC3 | 0.029 | 20 | 4.01 | 50 | 11 | 5.45 | 83.7 | 7 | 49.27 | 3.767 | 20 | 56 | 6.767 | 19 | 50
2 | CC(=O)Oc1ccccc1C(=O)O [ASPIRIN] |  |  |  |  |  | 7.683 |  |  |  | 5.1 |  |  | 8.65 |  | 
3 | O=c1[nH]c(=S)[nH]c2nc3c(c(-c4ccccc4)c12)CCC/C3=C\c1ccccc1 |  | 17 | 35.75 | 31.25 | 11 | 2.65 | 44.4 | 13 | 27.54 | 2.7 | 14 | 24 | 2.583 | 15 | 25
4 | CC(=O)OC[C@@H](OC(C)=O)[C@@H](OC(C)=O)[C@H](/C=N/Nc1nc2nc3c(c(-c4ccc(Cl)cc4)c2c(=O)n1OC(C)=O)CCC/C3=C\c1ccc(Cl)cc1)OC(C)=O |  | 14 | 6.06 | 15.62 | 7 | 3.483 | 40.7 | 11 | 26.09 | 3.5 | 11 | 20.37 | 4.033 | 13 | 26.56
5 | O=c1c2c(-c3ccc(Cl)cc3)c3c(nc2nc2[nH]nc([C@H](O)[C@H](O)[C@H](O)CO)n12)/C(=C/c1ccc(Cl)cc1)CCC3 | 0.045 | 18 | 3.42 | 46.88 | 13 | 5.35 | 68.8 | 13 | 39.06 | 3.55 | 22 | 40.58 | 6.667 | 18 | 39.81
6 | CC(=O)OC[C@@H](OC(C)=O)[C@@H](OC(C)=O)[C@@H](OC(C)=O)[C@@H](OC(C)=O)c1n[nH]c2nc3nc4c(c(-c5ccc(Cl)cc5)c3c(=O)n12)CCC/C4=C\c1ccc(Cl)cc1 |  | 14 | 8.18 | 18.75 | 11 | 2.667 | 40.7 | 12 | 13.28 | 2.483 | 13 | 14.8 | 2.633 | 12 | 19.57
7 | NNc1nc2nc3c(c(-c4ccc(Cl)cc4)c2c(=O)[nH]1)CCC/C3=C\c1ccc(Cl)cc1 |  | 22 | 5.45 | 34.38 | 13 | 4.067 | 59.3 | 11 | 37.68 | 3.7 | 18 | 34 | 6.617 | 20 | 35.19
8 | O=c1c2c(-c3ccc(Cl)cc3)c3c(nc2nc2[nH]nc([C@@H](O)[C@H](O)[C@H](O)CO)n12)/C(=C/c1ccc(Cl)cc1)CCC3 | 0.05 | 20 | 3.51 | 40.62 | 12 | 5.933 | 66.7 | 16 | 45.31 | 3.6 | 20 | 52 | 8.433 | 19 | 46.67
9 | CC(=O)OC[C@@H](OC(C)=O)[C@H](OC(C)=O)[C@H](OC(C)=O)[C@@H](OC(C)=O)c1n[nH]c2nc3nc4c(c(-c5ccc(Cl)cc5)c3c(=O)n12)CCC/C4=C\c1ccc(Cl)cc1 |  | 14 | 8.33 | 21.88 | 11 | 2.667 | 42.6 | 11 | 18.48 | 2.65 | 10 | 14 | 2.483 | 10 | 17.19
10 | O=C1O[C@H]([C@@H](O)CO)C(O)=C1O [ASCORBIC ACID] | 0.026 |  | 3.93 |  |  |  |  |  |  |  |  |  |  |  | 
11 | CC(=O)N1CCN(c2ccc(OCC3COC(Cn4ccnc4)(c4ccc(Cl)cc4Cl)O3)cc2)CC1 (stereo not drawn) [KETOCONAZOLE] |  |  |  |  | 21 |  |  | 19 |  |  |  |  |  |  | 
12 | O=C(O)c1cn(C2CC2)c2cc(N3CCNCC3)c(F)cc2c1=O [CIPROFLOXACIN] |  |  |  |  |  |  |  |  |  |  | 24 |  |  | 24 | 
13 | CC(=O)OC[C@@H](OC(C)=O)[C@@H](OC(C)=O)[C@@H](/C=N/Nc1nc2nc3c(c(-c4ccc(Cl)cc4)c2c(=O)n1OC(C)=O)CCC/C3=C\c1ccc(Cl)cc1)OC(C)=O |  | 14 | 30.75 | 18.75 | 10 | 3.483 | 35.2 | 8 | 28.98 | 3.667 | 13 | 28 | 4.583 | 15 | 22.22
